Calls of active or inactive are those of the source. The rule behind the calls is not given here.
What was measured:
MCF7 [1] = test: Cell cycle arrest in human MCF7 cells assessed as accumulation at G2/M phase at 0.5 uM after 24 hrs using propidium iodide staining by FACS analysis (reference value: 22.13%); assay type: functional
MDA-MB-231 = test: Antiproliferative activity against human MDA-MB-231 cells after 3 days by sulforhodamine B assay; assay type: functional; conditions: MDA-MB-231, 72 h
In short: (§1)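 Tested in the NCI 60 cell line panel. GI50 is the concentration giving 50% inhibition of cell growth, and values are the mean of two series of tests.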

[2] = target: Macrophage-stimulating protein receptor (Homo sapiens) (UniProt Q04912); test: Inhibition of human Ron assessed as residual activity at 1 uM relative to control
[3] = target: Serine/threonine-protein kinase MRCK alpha (Homo sapiens) (UniProt Q5VT25); test: Inhibition of human MRCKalpha assessed as residual activity at 1 uM relative to control
[4] = target: T1, Serine/threonine-protein kinase Chk1 (Homo sapiens) (UniProt O14757); test: Inhibition of human CHK1 assessed as residual activity at 1 uM relative to control
T1 sequence (whole entry): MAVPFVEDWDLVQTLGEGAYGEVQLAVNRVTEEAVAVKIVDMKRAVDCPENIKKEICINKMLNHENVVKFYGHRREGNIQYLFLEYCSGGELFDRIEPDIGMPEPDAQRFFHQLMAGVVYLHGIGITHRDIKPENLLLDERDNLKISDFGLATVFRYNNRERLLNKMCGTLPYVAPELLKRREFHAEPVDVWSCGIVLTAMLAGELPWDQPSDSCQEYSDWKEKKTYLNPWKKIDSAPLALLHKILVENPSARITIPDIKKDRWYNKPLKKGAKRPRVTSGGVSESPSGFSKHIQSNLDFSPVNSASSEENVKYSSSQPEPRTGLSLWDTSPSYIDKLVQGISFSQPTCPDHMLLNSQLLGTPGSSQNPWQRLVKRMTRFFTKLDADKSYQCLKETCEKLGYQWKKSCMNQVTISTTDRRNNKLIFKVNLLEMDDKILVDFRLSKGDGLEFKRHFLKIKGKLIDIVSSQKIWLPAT

[5] = target: Mitogen-activated protein kinase 8 (Homo sapiens) (UniProt P45983); test: Inhibition of human JNK1alpha1 assessed as residual activity at 1 uM relative to control
[6] = target: Serine/threonine-protein kinase SIK1 (Homo sapiens) (UniProt P57059); test: Inhibition of human SIK assessed as residual activity at 1 uM relative to control
[7] = Antiproliferative activity against human RXF393 cells after 3 days by sulforhodamine B assay; assay type: functional; conditions: RXF 393, 72 h; in short: as §1
[8] = target: T1, Serine/threonine-protein kinase Chk1 (Homo sapiens); test: Inhibition of CHK1 (unknown origin) assessed as residual activity at 10 uM relative to control
[9] = target: G protein-coupled receptor kinase 6 (Homo sapiens) (UniProt P43250); test: Inhibition of human GRK6 assessed as residual activity at 1 uM relative to control
[10] = target: Casein kinase II (Homo sapiens) (UniProt P67870+P68400+P19784); test: Inhibition of CK2 in human MCF7 cells assessed as reduction of Akt phosphorylation at S473 at 0.25 to 8 uM after 2 hrs by Western blot analysis; assay type: cell-based
In short: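 Cells were lysed in urea lysis buffer (6 M urea, NaF, Na3VO4, protease inhibitors). 20–40 µg protein was run on 10% SDS-PAGE and detected by ECL. Primary antibodies (pAkt S473, PARP, β-actin loading control) were used at 1:1000 overnight at 4 °C. DMSO was the vehicle control. For the pAkt blots, cells were treated for 2 h with Ly294002 as positive control.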

[11] = target: Ribosomal protein S6 kinase beta-1 (Homo sapiens) (UniProt P23443); test: Inhibition of human p70S6K assessed as residual activity at 1 uM relative to control
[12] = target: Vascular endothelial growth factor receptor 2 (Homo sapiens) (UniProt P35968); test: Inhibition of human KDR assessed as residual activity at 1 uM relative to control
MCF7 [13] = test: Induction of late stage apoptosis in CK2-deficient human MCF7 cells at 0.25 to 4 uM after 24 hrs using propidium iodide/annexin V staining by FACS analysis; assay type: functional, cell-based
In short: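 MCF7 cells were then treated for 24 h, stained with FITC-annexin V in HEPES pH 7.4 binding buffer with 1.8 mM CaCl2 (15 min, dark, room temperature), then with PI (10 min), and analysed by FACS.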

[14] = target: Calcium/calmodulin-dependent protein kinase type II subunit beta (Homo sapiens) (UniProt Q13554); test: Inhibition of human CaMK2beta assessed as residual activity at 1 uM relative to control
[15] = target: Epidermal growth factor receptor (Homo sapiens) (UniProt P00533); test: Inhibition of human EGFR assessed as residual activity at 1 uM relative to control
[16] = target: Tyrosine-protein kinase Lyn (Homo sapiens) (UniProt P07948); test: Inhibition of human Lyn assessed as residual activity at 1 uM relative to control
MCF7 [17] = test: Cell cycle arrest in human MCF7 cells assessed as accumulation at G1 phase at 1 uM after 24 hrs using propidium iodide staining by FACS analysis (reference value: 57.74%); assay type: functional
[18] = target: G protein-coupled receptor kinase 5 (Homo sapiens) (UniProt P34947); test: Inhibition of human GRK5 assessed as residual activity at 1 uM relative to control
[19] = target: Serine/threonine-protein kinase PLK3 (Homo sapiens) (UniProt Q9H4B4); test: Inhibition of human Plk3 assessed as residual activity at 1 uM relative to control
[20] = target: Testis-specific serine/threonine-protein kinase 2 (Homo sapiens) (UniProt Q96PF2); test: Inhibition of human TSSK2 assessed as residual activity at 1 uM relative to control
[21] = target: Serine/threonine-protein kinase 33 (Homo sapiens) (UniProt Q9BYT3); test: Inhibition of human STK33 assessed as residual activity at 1 uM relative to control
[22] = target: Tyrosine-protein kinase BTK (Homo sapiens) (UniProt Q06187); test: Inhibition of human BTK assessed as residual activity at 1 uM relative to control
SR = test: Antiproliferative activity against human SR cells after 3 days by sulforhodamine B assay; assay type: functional; conditions: 72 h
[23] = target: Tyrosine-protein kinase TXK (Homo sapiens) (UniProt P42681); test: Inhibition of human Txk assessed as residual activity at 1 uM relative to control
[24] = target: Protein-tyrosine kinase 2-beta (Homo sapiens) (UniProt Q14289); test: Inhibition of human Pyk2 assessed as residual activity at 1 uM relative to control
[25] = target: Calcium/calmodulin-dependent protein kinase type II subunit delta (Homo sapiens) (UniProt Q13557); test: Inhibition of human CaMK2delta assessed as residual activity at 1 uM relative to control
[26] = target: Tyrosine-protein kinase ABL1 (Homo sapiens) (UniProt P00519); test: Inhibition of ABL1 (unknown origin) assessed as residual activity at 1 uM relative to control
[27] = target: BDNF/NT-3 growth factors receptor (Homo sapiens) (UniProt Q16620); test: Inhibition of human TrkB assessed as residual activity at 1 uM relative to control

Chain of G protein-coupled receptor kinase 5 (Homo sapiens) (P34947 whole entry, looked up): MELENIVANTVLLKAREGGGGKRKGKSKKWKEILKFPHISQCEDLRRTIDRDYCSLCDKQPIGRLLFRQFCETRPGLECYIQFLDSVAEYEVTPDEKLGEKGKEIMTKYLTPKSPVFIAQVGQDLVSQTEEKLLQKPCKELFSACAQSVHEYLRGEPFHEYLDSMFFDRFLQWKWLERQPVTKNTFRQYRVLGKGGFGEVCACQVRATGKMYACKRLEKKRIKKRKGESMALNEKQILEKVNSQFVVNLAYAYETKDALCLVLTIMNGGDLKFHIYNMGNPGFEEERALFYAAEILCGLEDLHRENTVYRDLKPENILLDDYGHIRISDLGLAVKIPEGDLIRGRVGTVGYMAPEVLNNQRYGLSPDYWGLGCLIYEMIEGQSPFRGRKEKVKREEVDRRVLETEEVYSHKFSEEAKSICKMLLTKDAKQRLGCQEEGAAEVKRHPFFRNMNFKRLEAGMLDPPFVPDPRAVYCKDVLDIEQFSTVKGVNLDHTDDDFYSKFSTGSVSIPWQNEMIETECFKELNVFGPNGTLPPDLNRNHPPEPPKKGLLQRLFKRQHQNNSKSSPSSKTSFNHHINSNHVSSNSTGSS
Chain of Serine/threonine-protein kinase SIK1 (Homo sapiens) (P57059 whole entry): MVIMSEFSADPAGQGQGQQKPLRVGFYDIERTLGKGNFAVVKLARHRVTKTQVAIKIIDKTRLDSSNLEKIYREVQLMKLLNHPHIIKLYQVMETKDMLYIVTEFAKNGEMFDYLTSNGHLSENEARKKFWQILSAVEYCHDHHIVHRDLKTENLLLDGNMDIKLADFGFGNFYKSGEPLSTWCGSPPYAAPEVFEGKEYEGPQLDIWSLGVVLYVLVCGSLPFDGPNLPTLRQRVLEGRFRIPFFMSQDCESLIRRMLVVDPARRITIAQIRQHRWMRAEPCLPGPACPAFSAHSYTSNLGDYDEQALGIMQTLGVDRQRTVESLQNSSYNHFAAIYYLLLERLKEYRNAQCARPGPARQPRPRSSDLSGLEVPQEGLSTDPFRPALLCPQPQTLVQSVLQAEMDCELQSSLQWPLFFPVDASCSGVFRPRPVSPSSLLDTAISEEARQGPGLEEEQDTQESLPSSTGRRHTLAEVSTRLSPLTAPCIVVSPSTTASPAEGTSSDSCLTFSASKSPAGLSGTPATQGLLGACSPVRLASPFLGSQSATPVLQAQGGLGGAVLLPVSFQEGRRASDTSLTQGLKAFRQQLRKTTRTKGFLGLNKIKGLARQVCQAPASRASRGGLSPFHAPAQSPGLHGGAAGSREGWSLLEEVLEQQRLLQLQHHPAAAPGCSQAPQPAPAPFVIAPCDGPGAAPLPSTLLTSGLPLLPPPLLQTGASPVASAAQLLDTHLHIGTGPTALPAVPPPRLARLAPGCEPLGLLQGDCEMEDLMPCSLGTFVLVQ
Chain of Tyrosine-protein kinase BTK (Homo sapiens) (Q06187 whole entry): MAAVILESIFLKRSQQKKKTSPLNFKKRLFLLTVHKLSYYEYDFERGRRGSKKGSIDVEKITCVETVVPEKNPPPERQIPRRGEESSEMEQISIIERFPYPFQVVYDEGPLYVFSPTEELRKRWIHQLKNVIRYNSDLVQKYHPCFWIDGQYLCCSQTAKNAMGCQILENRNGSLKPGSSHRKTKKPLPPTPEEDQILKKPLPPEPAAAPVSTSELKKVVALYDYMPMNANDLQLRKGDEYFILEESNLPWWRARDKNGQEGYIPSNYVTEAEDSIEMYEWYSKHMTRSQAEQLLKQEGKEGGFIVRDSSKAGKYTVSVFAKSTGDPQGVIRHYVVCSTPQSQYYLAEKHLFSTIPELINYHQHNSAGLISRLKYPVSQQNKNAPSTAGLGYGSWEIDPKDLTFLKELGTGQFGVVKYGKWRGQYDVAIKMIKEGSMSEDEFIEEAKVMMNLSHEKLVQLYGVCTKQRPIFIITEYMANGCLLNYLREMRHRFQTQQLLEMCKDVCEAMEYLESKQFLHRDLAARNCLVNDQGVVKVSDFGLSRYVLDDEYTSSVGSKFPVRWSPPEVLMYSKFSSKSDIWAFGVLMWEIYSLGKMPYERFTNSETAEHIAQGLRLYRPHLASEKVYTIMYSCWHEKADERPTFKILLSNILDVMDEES
Chain of Tyrosine-protein kinase TXK (Homo sapiens) (P42681 whole entry): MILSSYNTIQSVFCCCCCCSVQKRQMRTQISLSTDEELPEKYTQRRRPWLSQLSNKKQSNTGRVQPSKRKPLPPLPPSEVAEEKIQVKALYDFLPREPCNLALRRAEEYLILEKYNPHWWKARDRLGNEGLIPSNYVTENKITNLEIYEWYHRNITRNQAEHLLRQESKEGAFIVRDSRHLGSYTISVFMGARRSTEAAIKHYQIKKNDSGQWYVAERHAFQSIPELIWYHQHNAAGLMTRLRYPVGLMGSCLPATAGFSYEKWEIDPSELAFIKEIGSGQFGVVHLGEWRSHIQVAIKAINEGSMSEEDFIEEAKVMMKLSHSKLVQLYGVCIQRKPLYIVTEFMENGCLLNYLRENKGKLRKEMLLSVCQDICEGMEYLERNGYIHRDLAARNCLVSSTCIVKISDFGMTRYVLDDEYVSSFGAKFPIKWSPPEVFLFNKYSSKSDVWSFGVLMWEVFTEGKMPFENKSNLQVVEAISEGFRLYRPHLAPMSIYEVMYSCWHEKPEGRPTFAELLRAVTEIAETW
Chain of Serine/threonine-protein kinase PLK3 (Homo sapiens) (Q9H4B4 whole entry, looked up): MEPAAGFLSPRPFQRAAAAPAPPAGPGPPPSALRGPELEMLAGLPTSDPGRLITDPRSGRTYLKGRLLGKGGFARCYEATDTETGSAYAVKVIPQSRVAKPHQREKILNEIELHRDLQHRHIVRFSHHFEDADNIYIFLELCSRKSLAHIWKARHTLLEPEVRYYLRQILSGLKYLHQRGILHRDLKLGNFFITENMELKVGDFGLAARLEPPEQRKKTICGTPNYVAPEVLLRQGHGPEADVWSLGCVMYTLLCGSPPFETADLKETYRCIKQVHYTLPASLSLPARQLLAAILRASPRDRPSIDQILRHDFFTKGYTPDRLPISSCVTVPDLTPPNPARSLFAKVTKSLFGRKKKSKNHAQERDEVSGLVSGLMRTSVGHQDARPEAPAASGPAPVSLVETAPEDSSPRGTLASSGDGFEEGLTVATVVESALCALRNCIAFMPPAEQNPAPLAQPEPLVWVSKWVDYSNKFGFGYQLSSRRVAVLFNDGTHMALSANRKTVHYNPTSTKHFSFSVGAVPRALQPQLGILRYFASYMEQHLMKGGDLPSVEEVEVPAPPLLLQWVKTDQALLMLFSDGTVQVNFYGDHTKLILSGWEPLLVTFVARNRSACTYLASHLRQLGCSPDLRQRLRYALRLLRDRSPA
Chain of Tyrosine-protein kinase ABL1 (Homo sapiens) (P00519 whole entry): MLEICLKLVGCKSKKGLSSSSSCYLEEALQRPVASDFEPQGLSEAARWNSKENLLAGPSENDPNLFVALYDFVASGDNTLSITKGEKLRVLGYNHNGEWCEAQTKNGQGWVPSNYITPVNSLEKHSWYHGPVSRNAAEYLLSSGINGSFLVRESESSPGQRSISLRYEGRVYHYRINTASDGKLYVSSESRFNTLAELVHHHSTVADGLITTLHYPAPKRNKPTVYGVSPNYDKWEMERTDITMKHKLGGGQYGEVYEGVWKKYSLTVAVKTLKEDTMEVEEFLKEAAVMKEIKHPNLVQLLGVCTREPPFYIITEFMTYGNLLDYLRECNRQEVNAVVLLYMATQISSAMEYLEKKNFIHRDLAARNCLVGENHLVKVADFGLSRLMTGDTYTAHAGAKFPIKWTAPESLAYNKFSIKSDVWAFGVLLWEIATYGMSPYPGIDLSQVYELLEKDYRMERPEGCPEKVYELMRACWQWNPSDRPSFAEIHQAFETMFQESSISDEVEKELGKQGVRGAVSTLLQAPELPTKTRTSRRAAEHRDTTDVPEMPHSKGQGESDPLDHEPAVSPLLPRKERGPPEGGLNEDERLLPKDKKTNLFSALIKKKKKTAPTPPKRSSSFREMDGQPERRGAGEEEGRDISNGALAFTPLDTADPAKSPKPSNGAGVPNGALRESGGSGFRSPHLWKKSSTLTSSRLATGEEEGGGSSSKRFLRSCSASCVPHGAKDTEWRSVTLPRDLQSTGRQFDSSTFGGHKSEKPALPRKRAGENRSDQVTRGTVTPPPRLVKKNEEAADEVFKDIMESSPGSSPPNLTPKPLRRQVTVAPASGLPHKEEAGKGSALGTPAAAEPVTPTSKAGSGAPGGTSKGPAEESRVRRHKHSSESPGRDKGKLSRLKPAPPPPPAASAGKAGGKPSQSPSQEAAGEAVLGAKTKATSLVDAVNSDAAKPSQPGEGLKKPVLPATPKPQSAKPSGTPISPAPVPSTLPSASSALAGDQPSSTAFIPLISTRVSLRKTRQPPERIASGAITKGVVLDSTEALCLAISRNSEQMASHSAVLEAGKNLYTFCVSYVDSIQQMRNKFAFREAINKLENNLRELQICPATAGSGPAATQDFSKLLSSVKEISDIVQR
Chain of Calcium/calmodulin-dependent protein kinase type II subunit beta (Homo sapiens) (Q13554 whole entry): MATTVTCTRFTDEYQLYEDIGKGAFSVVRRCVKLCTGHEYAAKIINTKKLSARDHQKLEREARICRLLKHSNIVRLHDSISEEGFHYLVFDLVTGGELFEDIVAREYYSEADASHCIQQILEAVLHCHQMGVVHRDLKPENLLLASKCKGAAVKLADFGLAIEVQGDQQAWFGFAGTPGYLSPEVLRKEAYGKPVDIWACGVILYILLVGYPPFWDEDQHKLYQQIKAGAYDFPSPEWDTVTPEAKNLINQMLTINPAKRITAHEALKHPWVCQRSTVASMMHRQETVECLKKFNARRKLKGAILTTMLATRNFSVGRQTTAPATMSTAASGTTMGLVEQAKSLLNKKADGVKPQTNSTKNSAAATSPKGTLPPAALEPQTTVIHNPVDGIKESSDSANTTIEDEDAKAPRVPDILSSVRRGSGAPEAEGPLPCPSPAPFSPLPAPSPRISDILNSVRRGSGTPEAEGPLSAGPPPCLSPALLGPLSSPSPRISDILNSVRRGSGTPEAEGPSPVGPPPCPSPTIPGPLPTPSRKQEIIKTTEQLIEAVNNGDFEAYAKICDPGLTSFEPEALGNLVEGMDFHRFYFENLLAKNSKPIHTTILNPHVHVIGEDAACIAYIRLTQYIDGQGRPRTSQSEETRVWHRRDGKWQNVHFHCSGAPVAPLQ

For `O=C1Nc2ncccc2/C1=C1/Nc2ncccc2C1=O`, which Activity (MCF7 [1]) is on record?
The Activity was 21.21%.

And the GI50 (MDA-MB-231)?
Its GI50 is 1700 nM.

What about the Activity [2] of the same molecule?
Its Activity is 101%.

What about the Activity [3] of the same molecule?
The Activity was 119%.

And the Activity [4]?
The Activity was 107%.

What about the Activity [5] of the same molecule?
Its Activity is 97%.

And the Activity [6]?
The Activity was 32%.

And the GI50 [7]?
Its GI50 is 2190 nM.

And the Activity [8]?
The Activity was 99%.

And the Activity [9]?
The Activity was 94%.

And the inhibition [10]?
Its inhibition is “Active”.

What about the Activity [11] of the same molecule?
Its Activity is 133%.

What about the Activity [12] of the same molecule?
Its Activity is 76%.

What about the Activity (MCF7 [13]) of the same molecule?
The Activity was “inactive”.

And the Activity [14]?
The Activity was 99%.

What about the Activity [15] of the same molecule?
The Activity was 120%.

What about the Activity [16] of the same molecule?
Its Activity is 123%.

What about the Activity (MCF7 [17]) of the same molecule?
Its Activity is 63.05%.

And the Activity [18]?
The Activity was 99%.

What about the Activity [19] of the same molecule?
Its Activity is 104%.

What about the Activity [20] of the same molecule?
The Activity was 66%.

What about the Activity [21] of the same molecule?
Its Activity is 91%.

What about the Activity [22] of the same molecule?
The Activity was 140%.

And the GI50 (SR)?
The GI50 was 2730 nM.

What about the Activity [23] of the same molecule?
The Activity was 126%.

What about the Activity [24] of the same molecule?
Its Activity is 119%.

And the Activity [25]?
Its Activity is 110%.

And the Activity [26]?
The Activity was 96%.

What about the Activity [27] of the same molecule?
Its Activity is 105%.

— ChEMBL document CHEMBL3098105, “7,7'-Diazaindirubin--a small molecule inhibitor of casein kinase 2 in vitro and in cells” (Bioorg Med Chem, 2014)
